Experimental findings from ChEMBL document CHEMBL3046215, “Aliphatic ketones from Ruta chalepensis (Rutaceae) induce paralysis on root knot nematodes” (J Agric Food Chem, 2011) are described below.

Holding throughout (format): functional, organism-based
Assay [1] concerns Meloidogyne incognita. The experiment in a line: Nematicidal activity against second-stage juvenile Meloidogyne incognita (root-knot nematode) assessed as paralysis measured after 1 hr. The essentials:
(§1)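 Compounds diluted from ethanol stocks into water with Tween 20 (final ≤1% ethanol, ≤0.3% Tween). Motile vs paralyzed scored microscopically; Schneider-Orelli correction for water-control paralysis; EC50 by log-logistic regression; six replicates, two experiments.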

For assay [2], the system named is Meloidogyne incognita. Kind of assay: Nematicidal activity against second-stage juvenile Meloidogyne incognita (root-knot nematode) assessed as paralysis measured after 1 day. To be noted: 24 h. Summed up: as §1
The test system of assay [3] is Meloidogyne javanica. The experiment in a line: Nematicidal activity against second-stage juvenile Meloidogyne javanica (root-knot nematode) assessed as paralysis measured after 1 hr. Summed up:
as §1

The subject of assay [4] is Meloidogyne javanica. Kind of assay: Nematicidal activity against second-stage juvenile Meloidogyne javanica (root-knot nematode) assessed as paralysis measured after 1 day. Conditions: 24 h. The essentials: as §1

In brackets after ≈: the same amount, converted by molar mass.

Take `CCCCCCCCC(C)=O` [2-DECANONE]: the EC50 was 235 µg/mL (≈ 1500 µM) with Meloidogyne incognita [1], 55.6 µg/mL (≈ 356 µM) in the assay on Meloidogyne incognita [2], > 500 µg/mL in the assay with Meloidogyne javanica [3] and 55.9 µg/mL (≈ 358 µM) with Meloidogyne javanica [4].

`CCCCCCCCCCC(C)=O` [2-DODECANONE]: the EC50 in the assay with Meloidogyne incognita [1] was > 500 µg/mL; in the assay on Meloidogyne incognita [2] it was 33.8 µg/mL (≈ 183 µM); with Meloidogyne javanica [3] it was > 500 µg/mL; with Meloidogyne javanica [4], 59.9 µg/mL (≈ 325 µM).

Turning to `CCCCCCCC(C)O` (stereo not drawn) [2-NONANOL], the EC50 with Meloidogyne incognita [1] amounted to 130 µg/mL (≈ 899 µM); with Meloidogyne incognita [2], 108 µg/mL (≈ 746 µM); with Meloidogyne javanica [3] it was 178 µg/mL (≈ 1230 µM); in the assay with Meloidogyne javanica [4], 137 µg/mL (≈ 950 µM).

`CCCCCCCC(C)=O` [2-NONANONE]: the EC50 in the assay on Meloidogyne incognita [1] was 279 µg/mL (≈ 1960 µM); in the assay on Meloidogyne incognita [2], 118 µg/mL (≈ 832 µM); in the assay on Meloidogyne javanica [3], 357 µg/mL (≈ 2510 µM); in the assay on Meloidogyne javanica [4] it was 119 µg/mL (≈ 837 µM).

Take `CCCCCCCCCCCC(C)=O` [2-TRIDECANONE]: the EC50 with Meloidogyne incognita [1] is > 500 µg/mL; in the assay on Meloidogyne incognita [2], 204 µg/mL (≈ 1030 µM); in the assay with Meloidogyne javanica [3], > 500 µg/mL; in the assay on Meloidogyne javanica [4], 200 µg/mL (≈ 1010 µM).

As to `CCCCCCCCCC(C)=O` [METHYL NONYL KETONE], the EC50 in the assay with Meloidogyne incognita [1] was > 500 µg/mL; in the assay with Meloidogyne incognita [2] it was 20.6 µg/mL (≈ 121 µM); with Meloidogyne javanica [3], > 500 µg/mL; in the assay on Meloidogyne javanica [4], 22.5 µg/mL (≈ 132 µM).

Consider `CCCCCCCCOC(C)=O` [OCTYL ACETATE], for which the EC50 in the assay on Meloidogyne incognita [1] was 61.6 µg/mL; with Meloidogyne incognita [2] it was 37.3 µg/mL; in the assay with Meloidogyne javanica [3], 111 µg/mL; in the assay on Meloidogyne javanica [4], 61.4 µg/mL.

By EC50 is commonly meant the concentration that produces a half-maximal response.
